HKDC1 inh: inhibitors of human hexokinase HKDC1; hit rate 0.16% among 340,000; recombinant HKDC1, G6PDH/diaphorase resazurin coupled fluorescence; inhibition, % at 20 µM; Q2TB90;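 active = inhibition above about 35% when tested at 20 µM, limit read from the data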;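 note: plate controls were DMSO wells with enzyme for no effect and DMSO wells lacking enzyme for full effect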
Target sequence (Q2TB90 whole entry, looked up): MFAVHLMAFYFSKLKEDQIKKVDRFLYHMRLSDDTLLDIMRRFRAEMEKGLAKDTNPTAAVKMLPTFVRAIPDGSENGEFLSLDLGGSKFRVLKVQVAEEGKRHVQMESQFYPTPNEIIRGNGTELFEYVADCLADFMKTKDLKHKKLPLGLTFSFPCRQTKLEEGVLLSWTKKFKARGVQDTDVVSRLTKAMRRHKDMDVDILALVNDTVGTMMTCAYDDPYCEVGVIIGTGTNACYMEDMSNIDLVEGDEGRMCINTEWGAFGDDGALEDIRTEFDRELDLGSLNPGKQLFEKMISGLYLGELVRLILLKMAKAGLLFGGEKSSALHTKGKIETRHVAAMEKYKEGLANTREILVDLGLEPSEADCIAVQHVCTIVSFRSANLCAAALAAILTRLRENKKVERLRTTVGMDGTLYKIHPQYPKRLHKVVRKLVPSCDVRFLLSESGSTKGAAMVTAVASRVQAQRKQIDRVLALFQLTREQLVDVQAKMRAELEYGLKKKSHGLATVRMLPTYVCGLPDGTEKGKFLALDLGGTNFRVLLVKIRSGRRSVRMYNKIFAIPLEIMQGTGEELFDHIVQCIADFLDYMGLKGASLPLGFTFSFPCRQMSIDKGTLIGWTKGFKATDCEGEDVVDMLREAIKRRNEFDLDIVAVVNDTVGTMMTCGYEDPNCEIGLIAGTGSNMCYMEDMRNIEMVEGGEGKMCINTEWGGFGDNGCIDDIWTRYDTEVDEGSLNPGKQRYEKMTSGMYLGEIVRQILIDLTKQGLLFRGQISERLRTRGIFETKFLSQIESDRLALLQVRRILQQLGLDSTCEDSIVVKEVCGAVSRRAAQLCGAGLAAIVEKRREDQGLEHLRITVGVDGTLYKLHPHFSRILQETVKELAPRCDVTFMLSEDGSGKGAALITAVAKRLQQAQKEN
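Assay system – recombinant HKDC1 (HK5) hexokinase enzyme, produced in-house · Input – HKDC1 at 5 µg/mL · Reagent – glucose plus 1 mM ATP as hexokinase substrates · Timing – 90 min reaction incubation at room temperature, dark · Measured by – G6PDH/diaphorase-coupled fluorescence, 1 mM NADP, 100 µM resazurin, 525/613 nm · Benchmarks – DMSO-enzyme wells negative, buffer-substituted wells positive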
Tb hexokinase: blocks Trypanosoma brucei hexokinase 1 activity. recombinant TbHK1, G6PDH-coupled NADH A340. inhibition, % at 10 µM. hit rate 0.11% among 220,000. AID 1430;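 active = inhibition of 50% or more in the single-dose primary screen; inactive = inhibition below 50%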
G6PDH counter: L. mesenteroides G6PDH inhibition counter-screen | inhibition, % at 5 µM | Purified L. mesenteroides G6PDH, diaphorase/resazurin coupled fluorescence, 45 min | hit rate 0.12% among 200,000; in the data active = inhibition above about 50%
Diaphorase inh: diaphorase inhibition or chemical oxidation counter-screen | diaphorase resazurin-to-resorufin fluorescence, NADH, 16 min; bacterial (C. kluyveri) enzyme, not human | inhibition, % at 20 µM | hit rate 0.69% among 190,000 | AID 1217;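 active = primary screen inhibition at 20 µM above a set limit, cut at about 50% in these data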;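 note: plate controls were DMSO with full reaction for no effect and wells lacking NADH for full effect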
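Assay system: diaphorase enzyme from Clostridium kluyveri; Input: enzyme working solution with 0.14 U/mL diaphorase; Timing: 16 min at room temperature; Technique: resorufin fluorescence, excitation 544 nm, emission 590 nm; Benchmarks: positive control minus NADH, DMSO neutral control.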
PfG6PD inh: PfG6PD (Plasmodium falciparum) enzyme inhibition; hit rate 0.78% among 350,000; inhibition, % at 20 µM; PfGluPho enzyme, NADPH resazurin-diaphorase fluorescence;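 active = inhibition reaching at least a set limit at 20 µM in the primary screen, cut at about 59% in these data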;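 note: 0% = DMSO wells with substrate and 100% = DMSO wells lacking glucose-6-phosphate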
PfG6PD confirm: confirmation of Plasmodium falciparum G6PD inhibitors; shares compounds with PfG6PD inh; recombinant PfGluPho, NADPH-diaphorase-resazurin fluorescence; inhibition, % at 20 µM; hit rate 34% among 2,400;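 active = inhibition of at least 50% at 20 µM in any single replicate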;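 note: 0% = DMSO with substrate and 100% = DMSO lacking glucose-6-phosphate substrate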
Diaph ctr 10uM: diaphorase inhibition or oxidation at 10 uM NADPH. inhibition, % at 20 µM. AID 504862. shares compounds with PfG6PD inh. diaphorase-coupled resazurin reduction, fluorescence, NADPH 10 uM. hit rate 39% among 820;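 active = average inhibition reaching 50% or more with the compound at 20 µM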;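 note: resorufin red fluorescence formed as diaphorase reduces resazurin using NADPH; 0% = DMSO with enzyme and 100% = DMSO without enzyme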
Diaph ctr 30uM: inhibits diaphorase or oxidizes, flagging false PfG6PD hits | inhibition, % at 20 µM | hit rate 29% among 820 | Diaphorase/resazurin coupled assay, resorufin fluorescence, 30 uM NADPH | shares compounds with PfG6PD inh;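 active = inhibition averaging 50% or more, tested at 20 µM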;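 note: 0% = DMSO with enzyme and 100% = DMSO wells lacking diaphorase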
The depositor's hits bear a star. Compounds with a hit are over-represented: about 1.3% of the library has one in this group of screens.

Screening Cc1ccc(/C(C#N)=C\c2ccc(N3CCOCC3)o2)cc1 returned HKDC1 inh -4, Tb hexokinase -6, G6PDH counter -10, Diaphorase inh 5, PfG6PD inh 72* and PfG6PD confirm -2.
Screening CS(=O)(=O)NCCSCc1ccc(Cl)cc1 returned HKDC1 inh 1, Tb hexokinase 3, G6PDH counter 14, Diaphorase inh 14 and PfG6PD inh 4.
Cc1cnc(NC(=O)CSc2nnc(Cc3ccccc3)o2)s1 was read as HKDC1 inh 0, Tb hexokinase 3, G6PDH counter -2, Diaphorase inh 7 and PfG6PD inh -17.
Screening Cc1ccc(NC(=O)c2cc(C)n(-c3ccccc3)c2C)cc1 returned HKDC1 inh -6, Tb hexokinase 9, G6PDH counter -5, Diaphorase inh 14, PfG6PD inh 95*, PfG6PD confirm 53*, Diaph ctr 10uM 53* and Diaph ctr 30uM 34.
Cc1ccccc1-n1c(=O)c2ccccc2n2cnnc12 was read as HKDC1 inh -2, Tb hexokinase -3, G6PDH counter 0, Diaphorase inh 16 and PfG6PD inh 6.
Screening Cc1cc(C)n2cc(CSc3nnnn3-c3ccccc3)nc2n1 returned HKDC1 inh 3, Tb hexokinase -5, G6PDH counter 5, Diaphorase inh 1 and PfG6PD inh 7.
Cc1cc(C)c(NC(=O)c2cc3c(nc4sccn43)s2)c(C)c1 was read as HKDC1 inh 9, Tb hexokinase -17, G6PDH counter 3, Diaphorase inh 27 and PfG6PD inh 32.
`O=C(Nc1cc(C(F)(F)F)ccc1N1CCOCC1)C1Cc2ccccc2CN1C(=O)c1ccco1` (centres undefined) gave HKDC1 inh 4, Tb hexokinase -9, G6PDH counter 2, Diaphorase inh 31, PfG6PD inh 81* and PfG6PD confirm 23.
CN1/C(=N\O)c2cccc3cccc1c23 was read as HKDC1 inh 9, Tb hexokinase -12, G6PDH counter 45, Diaphorase inh 33, PfG6PD inh 76* and PfG6PD confirm 46.
Cn1c(=O)[nH]c(=O)c2c1nc([N+](=O)[O-])n2Cc1ccccc1 was read as HKDC1 inh 11, Tb hexokinase -6, PfG6PD inh 86*, PfG6PD confirm 88*, Diaph ctr 10uM 50 and Diaph ctr 30uM 51*.
Screening CCS(=O)(=O)c1ccc2oc(Nc3ccc(C(C)C)cc3)nc2c1 returned HKDC1 inh -22, Tb hexokinase 8, G6PDH counter -2, Diaphorase inh 12, PfG6PD inh 74* and PfG6PD confirm 43.
CCCCCCn1c(=O)n2n(c1=O)[C@@H]1CN(S(=O)(=O)c3ccc(C)cc3)C[C@]1(O)[C@@H](OC(=O)NCC1CCCCC1)C2 was read as PfG6PD inh 65* and PfG6PD confirm -26.
`CCc1nc(Nc2cccc(O)c2)c2oc3ccccc3c2n1` gave HKDC1 inh 5, PfG6PD inh 73* and PfG6PD confirm 12.
c1ccc(CN=C2NN=C(c3ccccc3)CS2)cc1 was read as HKDC1 inh -14, Tb hexokinase -8, G6PDH counter 8, Diaphorase inh 5 and PfG6PD inh 15.
Screening Cc1cc(NC(=O)CSc2nc3ccccc3n2CC(=O)N2CCCCC2)no1 returned HKDC1 inh -5, Tb hexokinase -1, G6PDH counter -19, Diaphorase inh 4 and PfG6PD inh -14.
CCOC(=O)c1sc2nc(N3CCOCC3)c3c(c2c1N)CCC3 was read as HKDC1 inh 4, Tb hexokinase -32, G6PDH counter 3, Diaphorase inh 9 and PfG6PD inh 9.
